# Results as given in the EternaBench riboswitch data.
# System: MS2 coat protein
# Assay: apparent Kd, MS2 coat protein; higher = weaker binding; RNA-MaP array; FMN 200 µM where present
# Summary of the method: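 Binding was read on Illumina sequencing-chip clusters where stalled E. coli RNA polymerase had transcribed each design. A titration of SNAP-549-labelled MS2 coat protein began at 0.7 or 1.5 nM and doubled to 3 µM, once without ligand and once with constant ligand, in 100 mM Tris-HCl pH 7.5, 80 mM KCl, 4 mM MgCl2, BSA, DTT, yeast tRNA and Tween-20. The apparent Kd is the median of filtered per-cluster binding-curve fits, based on green signal normalised to red-channel RNA signal and control-cluster median Fmax.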
# [1] = designed as: OFF switch for flavin mononucleotide, no ligand
# [2] = ligand present: flavin mononucleotide, designed as: OFF switch for flavin mononucleotide
# [3] = designed as: ON switch for flavin mononucleotide, no ligand
# [4] = ligand present: flavin mononucleotide, designed as: ON switch for flavin mononucleotide
Sequence,apparent Kd [1] [nM],apparent Kd [2] [nM],apparent Kd [3] [nM],apparent Kd [4] [nM]
AAUCCACAUGAGGAUCACCCAUGUCAGGAUAUCGCGCGCGCGUUUUCGGUCUUGCGCGCGAGAAGGGACGGCUG,26.2,46,–,–
AAUCGGGAGCAGAAGGCAUGUCAUAAAACAUGAGGAUCACCCAUGUAGUUAAGGCGAAAGCCGCAUGAGGAUAUGCUCCCGUAA,–,–,5.61,4.69
AAUGAGCAGUAGAAGGCAUGUCUACGGACAUGAGGAUCACCCAUGUAGUGAAUCCGAAAGGAGCAUGAGGAUAUACUGCUCUAA,–,–,143,27.3
AAUGGGCACCAGAAGGACAUGAGGAUCACCCAUGUAGGAUAUGGGCGUUGAAGAUGUCGGAACGAGUUGCUGGAAAGAUAUGGA,–,–,194,20.6
AAUGUCAGAAAGGAUAUGUAACUUGUAACUGUGACAGAAGGUUCGACAUGAGGAUCACCCAUGUUGAUCCAGGU,14.1,26.4,–,–
AAUGUGUCAGGAUAUUGUUAGUUUAGUUGUUUGUAUUAGUUCGAGAAGGGACAUGAGGAUCACCCAUGUUGUUU,30.2,30.6,–,–
AAUGUUGGAGGAUAUACGCGAGUGCUCAGUUGGCCCGGUCGACAUGAGGAUCACCCAUGUAGAAGGCCGACGCU,14.4,16.9,–,–
AAUUAACUCACAGGAUAUAGCAGAGGUCGCGCGAACUUACAGGCGACGAGGCUAGAAGGGUGACCACAUGAGGAUCACCCAUGU,–,–,770,72.4
AAUUAAUUAAUUAAUAUACAUGAGGAUCACCCAUGUAAGAUCAAGGAUAUCAGCUCGAAUAGAGCUGAGAAGGUGAUCACAUGU,–,–,533,674
AAUUACAUGUAGAAGGUACUAACAUAAGUGUUGUAAGGAUAUACCAAUUUAUUAGUUUUAAAGAUACAUGAGGAUCACCCAUGU,–,–,12.5,8.22
AAUUAUUGAUGAGGAUAUUGUGGUGAAACACCACAAGAAGGCAUUAUACACAUGAGGAUCACCCAUGUGAGCCUGAUGCUUAUG,16.7,21.2,–,–
AAUUAUUUACAGAAGGAGUAAGAUUAUGUAUUACUAGGAUAUGUUCACAUGAGGAUCACCCAUGUCAAAGUAGGUUUUUUAUGU,12.4,12.3,–,–
AAUUAUUUUUGAGGAUAUCGUGGUGAAACACCACGAGAAGGCGAGAUAAACAUGAGGAUCACCCAUGUGAGCCUGAUGCUUAUG,21.2,44.4,–,–
AAUUGAAACGUAGGAUAUCGCACUAAUUUUAAACGAGAAGGACGUACAUGAGGAUCACCCAUGUUAAAUGGUGUAGAUUAGAUG,156,692,–,–
AAUUGGAUCCAGAAGGCAUGGACGACCCGUCACAUUAACAUGAGGAUCACCCAUGUCAAAAGACAUGAGGAUAUGGAUCCUAAA,–,–,752,31.8
AAUUGGAUGCAGAAGGCAUGGACGACUCGUCACAUUAACAUGAGGAUCACCCAUGUCAAAAGACAUGAGGAUAUGCAUCCUAAA,–,–,233,13.6
AAUUUAAAGGGAGGAUAUACAUGAGGAUCACCCAUGUAAUCAUAUGAUAUUUUUUUUGUAUGAGUGUAGAAGGCCCAAAUAAAA,7.72,9.3,–,–
AAUUUACAGCUAGGAUAUACAUGAGGAUCACCCAUGUAAUCAUAGGAUGUUAUCAUUGUAUGAGUGUAGAAGGAGCAAAUAAGA,6.73,6.74,–,–
AAUUUACAGGCAGGAUAUACAUGAGGAUCACCCAUGUAAUCAUAUGAUAUUUUUUUUGUAUGAGUGUAGAAGGGCCAAAUAAAA,7.79,7.99,–,–
AAUUUACAGGGAGGAUAUACAUGAGGAUCACCCAUGUAAUCAUAUGAUAUUUCUUUUGUAUGAGUGUAGAAGGCCCAACUACCA,9.96,8.87,–,–
AAUUUACAUGAGGAUCACCCAUGUGAGGAUAUAUAUACAUGCUUGUUAUUGCGUGUGUGUAGAAGGCGCGUGAU,64.7,115,–,–
AAUUUUGCAGGAUAUGCGCAGCGUUUAGCCACACUAUGGAAACAUGAGGAUCACCCAUGUAGAAGGGCAGAGAU,26.4,20.8,–,–
AAUUUUUAACAGAAGGCGUUUAUAUUUAAGUUACGAGGAUAUGUAUAACAUGAGGAUCACCCAUGUAACAUGGAUAUUUAAUAA,–,–,10.3,8.49
ACAAAGUGAGGAUAUGCUUUUAUUUAUUAUUAUUAUUAUUUGCAGAAGGCACAUGAGGAUCACCCAUGUAAGAA,32.9,25.5,–,–
ACAAAUGGAGGAUAUACAUGAGGAUCACCCAUGUAUAUCCUACAUAUGUGAUUUUUAUGUAGAAGGCCAUUUGA,12.8,13.4,–,–
ACAAAUUAGUGAGGAUAUGCUUAAUUUAUAACUGCAGAAGGCACAUACCUCAAGACAUGAGGAUCACCCAUGUGGAAUAUAGAU,25.4,62.8,–,–
ACAAAUUCUGACAUGAGGAUCACCCAUGUUAGAUUGUUAUGUCAGGAUAUUAUCUGGCAACCAGAUGAGAAGGGACGAUUUGUG,–,–,10.6,7.15

Sequence,apparent Kd [1] [nM],apparent Kd [2] [nM],apparent Kd [3] [nM],apparent Kd [4] [nM]
ACACGAAAGUCAGGAUAUGUAUCAGCACGAUAGUUACAUGAGGAUCACCCAUGUUUCACGGGCCAACAGAAGGGACAGGGUGGC,–,–,18.4,7.62
ACAGAGGCUGACAUGAGGAUCACCCAUGUUAGAUUGUUAUGUCAGGAUAUUAUCUGGCAACCAGAUGAGAAGGGACCCUCUGUU,–,–,21.5,7.68
ACAGCCGUCUAGAAGGGCGUAACUAAUUCCUACGUAGGAUAUGGACGGACAUGAGGAUCACCCAUGUUUGCAUUCCUCGUGGUA,7.74,8.46,–,–
ACAGCGGAGGCAGGAUAUCGCACAUGAGGAUCACCCAUGUGGUUAUUUACGGGUUGGUGGUCACGCGAGAAGGGCCAACCAUAA,59,31.7,–,–
ACAGUUGGUAGGCCCUCGGAACAUGAGGAUCACCCAUGUAAGGAGGAUAUGCCCGGUACCCGCUGGCAGAAGGCCUUAUAAGAA,8.8,44.9,–,–
ACAUAAAUUCGAGGAUAUCGGUGAUAUAAUUUACGAGAAGGCGAUAAAUGUUAUAAACUUAUAGACAUGAGGAUCACCCAUGUA,–,–,35.1,32.5
ACAUACUUUCGAGGAUAUCGGUGAUAAAUUUUACGAGAAGGCGAUAAAAGAUAUAAUCUUAUAAACAUGAGGAUCACCCAUGUA,–,–,25.5,23.9
ACAUAGUAAGGAUAUGCUGCUCGUCACUUGCGUGAUGAGUAGCAGAAGGUACAUGAGGAUCACCCAUGUAAAGA,30.1,20.3,–,–
ACAUGAGGAUCACCCAUGUAAAAUGAAGAAGGUAUAUACUUGAGGAUCACCCAUGUACAUGGGAGUAAGGAUAUUCUAAUAAUU,–,–,13.2,11.3
ACAUGAGGAUCACCCAUGUAAUAACAUCGGUUAUACGAAAGUGAGGAUAUCGAUCAGGCAUAUUACGAGAAGGCACAAUAGGGA,–,–,41.3,43.2
ACAUGAGGAUCACCCAUGUAGAAUGGAGAAGGUAGAUACUUGUGACUCACCCAUGUACAUAGGACUAAGGAUAUUCUAAUAAUU,–,–,94.4,54.2
ACAUGAGGAUCACCCAUGUAUACAUAGGAUAUUGGUGAUCAGGCAUGUUAUACAGGAUAUGUCUGCGAGAAGGAUGCACGUUGC,–,–,680,476
ACAUGAGGAUCACCCAUGUAUUACAUGGUUAAGUUUAUUAACAGAAGGCGAAAUUACCACUUGAUCGAGGAUAUGUAUUCAAUU,45,40.3,–,–
ACAUGAGGAUCACCCAUGUAUUACAUGGUUUAGUUUAUUAACAGAAGGCGAAAUUACCACUUUUUCGAGGAUAUGUAUUCUAUA,71,64.2,–,–
ACAUGAGGAUCACCCAUGUAUUUGUAGGAUAUACACAAUUCUUUAUUACUCUAAUUAAUAUGUUUGUAGAAGGACACUGCAUGA,9.71,9.52,–,–
ACAUGAGGAUCACCCAUGUGAAAAGAAUGGCUGACACAGAGAUAGGAUAUAUGUGCAUAUCUAACGUAGAAGGGUCAUGACUGG,33.3,36.4,–,–
ACAUGAGGAUCACCCAUGUGGAGUGAAGAAGGUGGUUACUUAAGACUCUUCCAUGUACUUAGGACUGAGGAUAUUCUAAUAUUU,–,–,53.8,30.5
ACAUGAGGAUCACCCAUGUUAAACGAGGAUAUUUGACUGCACAUGAGGUUCACCCAUGUUCUGCCGAAGAAGGUGUAAAUAAUU,–,–,39.2,31.2
ACAUGAGGAUCACCCAUGUUAAAUUAGGAUAUUUGACUGCACAUGAGGUUCACCCAUGUUCUACCGAAGAAGGGAUUAAUAAUU,–,–,50,49.8
ACAUGAGGAUCACCCAUGUUAUCAGGGACUUCAAUUAUUUGUAGAAGGAUGUUUUCUUGUUAGUCAUAGGAUAUACAAUUAAAU,16,15.3,–,–
ACAUGAGGAUCACCCAUGUUAUCCGGGACUUCAAUUGUAUCUAGAAGGCUGUCUGCUUGUUAGUCAGAGGAUAUAGAUUCAAAU,12.4,11.1,–,–
ACAUGAGGAUCACCCAUGUUCACAUAGGAUAUUGAUUAUAUUGGUUAUAGAAUAGUUAUAAUGCUCAAGAAGGAUGCCAGUUGU,–,–,11,8.94
ACAUGAGGAUCACCCAUGUUCGUUGAAGAAGGUACCAUUUACUUUAGUAGUAUUAAUUUAUUUGGUAAGGAUAUUCUCAUAAUU,–,–,15.9,7.75
ACAUGAGGAUCACCCAUGUUGAAUUAGGAUAUUUGACUGCACAUGAGGUUCACCCAUGUUCUACCGAAGAAGGGAUUAAUAAUU,–,–,120,118
ACAUGAGGAUCACCCAUGUUGAAUUAGGAUAUUUGACUGCACAUGAGGUUCACCCAUGUUCUACCGGAGAAGGGAUUAAUAAUU,–,–,129,132
ACAUGAGGAUCACCCAUGUUUACAUGGAUUAUUAAUCUUUGAUAGGAUAUGUUAGUUAAGUAUUUACAGAAGGAUCAAUACCAA,15.9,12.2,–,–
ACAUGAUACUAGGAUAUCAGCAUACUUCAAUGUUGAGAAGGAGUAACAUGAGGAUCACCCAUGUAUCCAACAUG,46.9,219,–,–
